The values that follow come from paper PMC3446773 (Cancer research, 2009).

Assay [1] concerns MDA-MB-231 orthotopic breast tumor xenograft. The assay can be described thus: Orthotopic breast cancer xenograft in nude mice. Format: in vivo, nu/nu mice. The following applies: for Blood vessel density in tumor (CD31 staining): 10 mg/kg i.p. alone, four doses; for Tumor size relative to controls: 10 mg/kg i.p., twice per week for 2 wk, starting 2 wk after cell transplantation; for Tumor volume relative to control group: 3 mg/kg i.p., P < 0.01, 1b vs 1a not different (P = 0.16). The essentials: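 Female nu/nu mice, 4–6 wk, anesthetized with ketamine/xylazine i.p. Trypsinized MDA-MB-231 cells in cross-linkable ECM (5 × 10^7 cells/mL) were injected into the fourth mammary fat pad (200 µL; 100 µL in 3 mg/kg study). From 2 wk after implant, i.p. twice weekly for 2 wk; six mice/group; saline control. Arms: test compound 10 mg/kg, Taxol 10 mg/kg, Taxol week 1 then compound week 2; diastereomers 3 mg/kg. Volume = width² × length/2.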

The target in the next assay is T1, human LPA3 (Homo sapiens, UniProt Q9UBY5).
T1 sequence (Q9UBY5 1-353): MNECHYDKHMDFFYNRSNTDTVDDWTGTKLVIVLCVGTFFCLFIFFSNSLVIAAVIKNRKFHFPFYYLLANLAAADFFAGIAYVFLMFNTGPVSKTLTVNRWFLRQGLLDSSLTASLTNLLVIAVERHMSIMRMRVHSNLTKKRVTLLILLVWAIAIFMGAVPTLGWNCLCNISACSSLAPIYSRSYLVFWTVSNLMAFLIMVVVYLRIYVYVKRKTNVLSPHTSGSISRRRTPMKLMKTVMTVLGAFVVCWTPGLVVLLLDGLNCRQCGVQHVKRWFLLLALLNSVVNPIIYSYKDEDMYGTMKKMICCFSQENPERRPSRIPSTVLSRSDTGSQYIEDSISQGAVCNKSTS
The assay can be described thus: Ca2+ mobilization assay, LPA3 expressed in RH7777 cells. It is filed as cell-based. The following applies: for LPA3 ligand type / Ki / IC50: Ca2+ mobilization, RH7777 cells; for Ki: read-out: LPA3 Ki; for IC50: read-out: LPA3 antagonist IC50. A digest of the protocol:
(§1)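 Intracellular Ca2+ mobilization measured in RH7777 cells expressing the human receptor (LPA1, LPA2, LPA3 or LPA5); parental line intrinsically unresponsive to LPA. Both activation and inhibition of LPA responses tested. Quadruplicate tests; EC50, IC50 and Ki derived by sigmoid curve fitting.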
Background: Calcium assays in cells follow changes in intracellular calcium, usually with a dye or a luminescent sensor.

Another assay concerns the target human LPA2 (Homo sapiens, UniProt Q9HBW0). As to the kind of experiment: Ca2+ mobilization assay, LPA2 expressed in RH7777 cells. It is filed as cell-based. As to conditions: for Ki: read-out: LPA2 Ki; for IC50: read-out: LPA2 antagonist IC50. A digest of the protocol:
as §1

Assay [2] relates to MDA-MB-231 cells. As to the kind of experiment: In vitro invasion assay through Matrigel-coated transwell membranes. Format: cell-based, human. The following applies: P < 0.05.
Another assay addresses human LPA5 (Homo sapiens, UniProt Q9H1C0). As to the kind of experiment: Ca2+ mobilization assay, LPA5 expressed in RH7777 cells. It is filed as cell-based. As to conditions: for LPA5 ligand type: transiently transfected; for LPA5 E max: at 10 μmol/L. The essentials: as §1
For another assay, the target named is human LPA1 (Homo sapiens, UniProt Q92633). As to the kind of experiment: Ca2+ mobilization assay, LPA1 expressed in RH7777 cells. It is filed as cell-based. As to conditions: for Ki: read-out: LPA1 Ki; for IC50: read-out: LPA1 antagonist IC50. The essentials:
as §1

Assay [3] deals with MDA-MB-231 cells. The assay can be described thus: Scratch wound assay. Format: cell-based, human. The following applies: for Effect on MDA-MB-231 cell migration: 10 and 40 μmol/L, 24 h.
Another assay has as its target human LPA4 (Homo sapiens, UniProt Q99677). As to the kind of experiment: Ca2+ mobilization assay, LPA4 expressed in CHO cells. Format: cell-based. As to conditions: for LPA4 ligand type: Ca2+ mobilization, CHO cells; for LPA4 inhibition: at 30 μmol/L (400 nmol/L LPA).
The target of assay [4] is T2, recombinant hemagglutinin-tagged ATX (ATX-HA) (Homo sapiens, UniProt Q13822). The assay can be described thus: ATX assay, hydrolysis of fluorogenic substrate FS-3. It is filed as biochemical. As to conditions: for ATX inhibition: 10 μmol/L, FS-3 substrate 1 μmol/L, 2 h, 37°C; for IC50: read-out: ATX inhibition IC50, FS-3 substrate, 0.01 to 10 μmol/L. A digest of the protocol: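 Mixed with FS-3 (final 1 µmol/L) and test compound (0.01–10 µmol/L) in assay buffer with BSA. Fluorescence read at ex 485/em 538 nm over 2 h, 37°C. The 0–120 min difference was normalized to vehicle; triplicate wells, % inhibition; Student's t test.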

The target in assay [5] is T2, recombinant hemagglutinin-tagged ATX (ATX-HA). The following applies: at 10 μmol/L; previously observed; cited from earlier work.
The mark [6] stands for this setting: Ca2+ mobilization, RH7777 cells.

Each structure is given as a SMILES string.

Chain of human LPA5 (Q9H1C0 whole entry): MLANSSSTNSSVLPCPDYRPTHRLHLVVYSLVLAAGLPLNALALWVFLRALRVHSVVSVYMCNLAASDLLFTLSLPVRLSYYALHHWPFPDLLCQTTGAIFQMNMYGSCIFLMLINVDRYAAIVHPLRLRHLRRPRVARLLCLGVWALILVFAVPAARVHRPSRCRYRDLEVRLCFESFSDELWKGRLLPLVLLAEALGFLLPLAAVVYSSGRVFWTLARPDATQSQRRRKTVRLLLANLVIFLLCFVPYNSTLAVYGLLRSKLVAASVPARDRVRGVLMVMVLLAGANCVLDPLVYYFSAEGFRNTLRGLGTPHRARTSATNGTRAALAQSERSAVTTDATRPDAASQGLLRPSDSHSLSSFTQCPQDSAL
Chain of human LPA1 (Q92633 whole entry): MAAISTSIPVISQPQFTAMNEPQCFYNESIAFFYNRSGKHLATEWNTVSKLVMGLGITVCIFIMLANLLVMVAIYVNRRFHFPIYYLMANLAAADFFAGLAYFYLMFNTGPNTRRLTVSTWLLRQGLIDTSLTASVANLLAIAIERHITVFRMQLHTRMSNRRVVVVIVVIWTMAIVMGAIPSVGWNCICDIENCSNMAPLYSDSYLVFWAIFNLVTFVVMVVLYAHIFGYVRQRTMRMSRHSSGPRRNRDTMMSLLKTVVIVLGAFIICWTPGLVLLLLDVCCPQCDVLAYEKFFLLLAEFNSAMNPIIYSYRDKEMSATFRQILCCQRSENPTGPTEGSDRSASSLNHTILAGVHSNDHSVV
Chain of human LPA4 (Q99677 whole entry): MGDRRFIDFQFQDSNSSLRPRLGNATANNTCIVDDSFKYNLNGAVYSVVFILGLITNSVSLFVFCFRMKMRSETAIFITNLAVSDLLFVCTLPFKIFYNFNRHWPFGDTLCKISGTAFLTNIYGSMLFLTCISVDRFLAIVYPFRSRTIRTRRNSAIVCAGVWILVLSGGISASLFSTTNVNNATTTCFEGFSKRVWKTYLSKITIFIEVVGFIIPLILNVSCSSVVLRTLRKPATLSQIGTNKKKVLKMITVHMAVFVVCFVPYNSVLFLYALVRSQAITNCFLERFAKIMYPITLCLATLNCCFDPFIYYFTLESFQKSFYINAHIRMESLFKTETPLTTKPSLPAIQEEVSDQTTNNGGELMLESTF
Chain of human LPA2 (Q9HBW0 whole entry): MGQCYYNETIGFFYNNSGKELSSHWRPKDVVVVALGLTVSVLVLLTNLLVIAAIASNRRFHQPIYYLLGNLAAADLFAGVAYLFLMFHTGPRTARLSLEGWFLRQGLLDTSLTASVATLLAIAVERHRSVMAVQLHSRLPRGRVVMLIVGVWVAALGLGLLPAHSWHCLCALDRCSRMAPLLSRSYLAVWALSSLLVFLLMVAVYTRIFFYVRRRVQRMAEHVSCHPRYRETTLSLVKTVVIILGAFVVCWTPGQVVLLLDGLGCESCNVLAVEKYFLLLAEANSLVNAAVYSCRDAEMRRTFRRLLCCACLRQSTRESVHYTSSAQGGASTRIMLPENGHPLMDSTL

Take `CC(=O)O[C@H]1C(=O)[C@@]2(C)[C@H]([C@H](OC(=O)c3ccccc3)[C@]3(O)C[C@H](OC(=O)[C@H](O)[C@@H](NC(=O)c4ccccc4)c4ccccc4)C(C)=C1C3(C)C)[C@]1(OC(C)=O)CO[C@@H]1C[C@@H]2O` [Taxol, reference compound]: in assay [1], the “Blood vessel density in tumor (CD31 staining)” value was “statistically different from the control” and the “Tumor size relative to controls” value is on record as “reduction of tumor size relative to controls”.
For the compound `CCCCCCCCCCCCCCCC(=O)OC[C@@H](O)C[C@@H](Br)P(=O)(O)O` [1a], at human LPA3, the LPA3 ligand type entry is “Antagonist”; the Ki (as a rule, the equilibrium dissociation constant of an inhibitor or competing ligand from its target) amounted to 1830 nM; the IC50 (in general, the concentration at which inhibition is half-maximal) amounted to 4440 nM. Also, on human LPA2, the LPA2 ligand type entry is “Antagonist”, the Ki was 250 nM and the IC50 came to 288 nM. Further, in the assay with MDA-MB-231 cells [2], the “Inhibition of MDA-MB-231 invasion” value was ~ 52%. At human LPA5 (setting [6]), the LPA5 ligand type entry is “Partial agonist”. Further, the “LPA5 E max” value on human LPA5 is on record as 64%. Moreover, at human LPA1, the LPA1 ligand type result was “Antagonist”, the Ki came out at 273 nM and the IC50 came to 648 nM. Besides, the “Tumor volume relative to control group” value in assay [1] is “significantly decreased the tumor volume”. Also, in the assay with MDA-MB-231 cells [3], the “Effect on MDA-MB-231 cell migration” value is listed as “inhibited the MDA-MB-231 cell migration”. Also, at human LPA4, the LPA4 ligand type result is “Antagonist” and the LPA4 inhibition is reported as 35.1%. Besides, in assay [4], the ATX inhibition is reported as 98.1 ± 2.3% inhibition (10 μmol/L) and the IC50 came out at 165 nM.
With `CCCCCCCCCCCCCCCC(=O)OCC(O)CC(Br)P(=O)(O)O` (stereo not drawn) [compound 1, palmitoyl α-bromomethylenephosphonate], the LPA3 ligand type result on human LPA3 was “Antagonist”. Also, the LPA3 inhibition on human LPA3 (at 30 μmol/L (200 nmol/L LPA)) is on record as 71.3%. Besides, at human LPA2, the LPA2 ligand type result is on record as “Antagonist”, the Ki amounted to 245 nM and the IC50 was determined as 468 nM. At human LPA5 (setting [6]), the LPA5 ligand type result is reported as “Partial agonist”. Also, on human LPA5, the “LPA5 E max” value is 54%. For the same compound, the EC50 – broadly, the midpoint of the concentration-response curve – at human LPA5 (read-out: LPA5 agonist EC50, Ca2+ mobilization, NS = non-saturated) was 1280 nM. In addition, at human LPA1, the LPA1 ligand type entry is reported as “Antagonist”, the Ki stood at 805 nM and the IC50 came to 4520 nM. In assay [1], the “Blood vessel density in tumor (CD31 staining)” value is given as “significantly lower blood vessel density” and the “Tumor size relative to controls” value is on record as “reduction of tumor size relative to controls”. In [1] (Taxol (10 mg/kg, two doses) then BrP-LPA 1 (10 mg/kg, two doses), i.p.), the “Blood vessel density in tumor (CD31 staining), sequential treatment” value was “statistically different from the control”. For the same compound, the “Tumor size relative to controls, sequential treatment” value in [1] (two injections of Taxol (10 mg/kg) week 1, then two injections of BrP-LPA 1 (10 mg/kg) week 2, i.p.) is recorded as “reduction of tumor size relative to controls”. Further, the “Effect of mixed diastereomers on cell migration” value with MDA-MB-231 cells [3] (data not shown) was “intermediate inhibition of cell migration”. Also, on human LPA4, the LPA4 ligand type entry was “Antagonist” and the LPA4 inhibition was found to be 13.9%. Also, the ATX activity inhibited entry in assay [5] was “over 98%”. Besides, the ATX inhibition in assay [4] is 102 ± 2.7% inhibition (10 μmol/L).
For the compound `CCCCCCCCCCCCCCCC(=O)OC[C@@H](O)C[C@H](Br)P(=O)(O)O` [1b], on human LPA3, the LPA3 ligand type result is “Antagonist”, the Ki stood at 623 nM and the IC50 came out at 2090 nM. For the same compound, at human LPA2, the LPA2 ligand type entry is given as “Antagonist”, the Ki came to 241 nM and the IC50 amounted to 275 nM. The “Inhibition of MDA-MB-231 invasion” value in the assay with MDA-MB-231 cells [2] is given as ~ 52%. In addition, the LPA5 ligand type entry on human LPA5 (setting [6]) is “Antagonist”. Also, the Ki at human LPA5 (read-out: LPA5 Ki, Ca2+ mobilization, RH7777 cells) stood at 376 nM. Besides, the IC50 on human LPA5 (read-out: LPA5 antagonist IC50, Ca2+ mobilization, RH7777 cells) was found to be 977 nM. On human LPA1, the LPA1 ligand type result was “Antagonist”, the Ki was 752 nM and the IC50 is 2080 nM. In addition, the “Tumor volume relative to control group” value in assay [1] was “significantly decreased the tumor volume”. Further, the “Decrease of MDA-MB-231 cell migration vs untreated control” value in the assay with MDA-MB-231 cells [3] (40 μmol/L, P < 0.05) is recorded as 57%. Besides, the “Effect on MDA-MB-231 cell migration” value in the assay on MDA-MB-231 cells [3] is recorded as “inhibited the MDA-MB-231 cell migration”. Further, on human LPA4, the LPA4 ligand type entry was “Antagonist” and the LPA4 inhibition is on record as 33.1%. In assay [4], the ATX inhibition is reported as 99.4 ± 2.7 % Inhibition (10 μmol/L) and the IC50 is 22 nM.
